From ChEMBL document CHEMBL1800034, “A synthetic 7,8-dihydroxyflavone derivative promotes neurogenesis and exhibits potent antidepressant effect” (J Med Chem, 2010) come the findings set out here.

Molecules are shown by their SMILES. The source made the active and inactive calls. No cut-off for these calls is given here.

Data set [1] concerns Mus musculus. As to the kind of experiment: Agonist activity at TrkB in C57BL/6J mouse brain lysate assessed as TrkB phosphorylation at Y817 at 5 mg/kg, po administered for 21 days by immunoblotting. It is filed as functional, organism-based. Further details: dose 5 mg/kg. The procedure, abridged:
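Adult male C57BL/6J mice, 8 per group, dosed orally by gavage once daily for 21 days; saline was the vehicle. Brain lysates were immunoblotted with anti-p-TrkA 794 and anti-p-TrkB 817.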

In data set [2] the test system is Mus musculus. In words: Antidepressant activity in TrkB F616A knock in mouse assessed as reduction of immobility time at 5 mg/kg, po administered for 21 days by forced swim test assay in presence of TrkB F616A inhibitor 1NMPP1. Type of data set: functional, organism-based. Further details: dose 5 mg/kg.
For data set [3], the system named is Mus musculus. As to the kind of experiment: Toxicity in C57BL/6J mouse assessed as pathological changes in kidney at 5 mg/kg, po for 3 weeks. Type of data set: organism-based. Also on record: dose 5 mg/kg, route oral. The following applies: in vivo, 504 h. The procedure, abridged:
(§1)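 Mice were dosed orally at 5 mg/kg for 3 weeks, with saline-treated controls. Major organs were examined for pathological changes, and a complete blood count was done.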

Data set [4] has as its system Mus musculus. In words: Toxicity in C57BL/6J mouse assessed as pathological changes in spleen at 5 mg/kg, po for 3 weeks. It is filed as organism-based. Further details: dose 5 mg/kg, route oral. The following applies: in vivo, 504 h. The procedure, abridged:
as §1

Data set [5] relates to Mus musculus. As to the kind of experiment: Toxicity in C57BL/6J mouse assessed as pathological changes in testis at 5 mg/kg, po for 3 weeks. It is filed as organism-based. Further details: dose 5 mg/kg, route oral. Conditions: in vivo, 504 h. A digest of the protocol:
as §1

The subject of a further data set is HEK293. As to the kind of experiment: Cytotoxicity against human HEK293 cells assessed as inhibition of cell proliferation at up to 50 uM by MTT assay. It is filed as cell-based. In general terms: Tetrazolium dyes change colour on reduction, which living cells bring about.
Data set [6] in a line: Cytotoxicity at E17 rat primary cortical neurons assessed as cell death at 5 uM by LDH assay. Conditions: cerebral cortex neuron. It is filed as cell-based.
The target of data set [7] is BDNF/NT-3 growth factors receptor (Rattus norvegicus) (UniProt Q63604). In words: Agonist activity at TrkB in E17 rat primary rat cortical neurons assessed as AKT phosphorylation at Ser 473 at 100 nM after 15 mins by titration assay. Type of data set: functional. The procedure, abridged: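 Primary cortical neurons were incubated with graded concentrations, starting at 10 nM, for 15 min. Phospho-Akt Ser473 was measured by sandwich ELISA on 20 µg of lysate. Data come from 2 replicated experiment sets, given as mean ± SEM. Comparisons used one-way ANOVA against control and Student's t-test between compounds.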

Data set [8] has the same target. As to the kind of experiment: Agonist activity at TrkB in E17 rat primary cortical neurons at 500 nM after 10 mins by immunoblotting. Conditions: Cerebral cortex neuron. Type of data set: functional, cell-based. A digest of the protocol:
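Rat primary cortical neurons were exposed to 500 nM compound for various times between 5 and 180 min. Lysates were immunoblotted for TrkB, Akt and MAPK phosphorylation.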

The test system of data set [9] is Mus musculus. In words: Agonist activity at TrkB in C57BL/6J mouse brain assessed as TrkB 706 phosphorylation at 1 mg/kg, po after 4 hrs by immunoblotting. It is filed as functional, organism-based. Further details: dose 1 mg/kg. A digest of the protocol: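 C57BL/6J mice got a single oral dose of 1 mg/kg. Brains were collected at several time points, about 1 to 16 h after dosing. Lysates were immunoblotted for TrkB phosphorylation and for downstream Akt and MAPK phosphorylation.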

In data set [10] the test system is Mus musculus. As to the kind of experiment: Toxicity in C57BL/6J mouse assessed as affect on complete blood count analysis at 5 mg/kg, po for 3 weeks. It is filed as organism-based. Also on record: dose 5 mg/kg, route oral. The following applies: in vivo, 504 h. The procedure, abridged:
as §1

Data set [11] concerns the target BDNF/NT-3 growth factors receptor (Rattus norvegicus) (UniProt Q63604). In words: Agonist activity at TrkB in E17 rat primary cortical neurons assessed as AKT phosphorylation at S473 at 500 nM by ELISA. Conditions: Cerebral cortex neuron.

BDNF/NT-3 growth factors receptor (Rattus norvegicus), sequence (Q63604 whole entry): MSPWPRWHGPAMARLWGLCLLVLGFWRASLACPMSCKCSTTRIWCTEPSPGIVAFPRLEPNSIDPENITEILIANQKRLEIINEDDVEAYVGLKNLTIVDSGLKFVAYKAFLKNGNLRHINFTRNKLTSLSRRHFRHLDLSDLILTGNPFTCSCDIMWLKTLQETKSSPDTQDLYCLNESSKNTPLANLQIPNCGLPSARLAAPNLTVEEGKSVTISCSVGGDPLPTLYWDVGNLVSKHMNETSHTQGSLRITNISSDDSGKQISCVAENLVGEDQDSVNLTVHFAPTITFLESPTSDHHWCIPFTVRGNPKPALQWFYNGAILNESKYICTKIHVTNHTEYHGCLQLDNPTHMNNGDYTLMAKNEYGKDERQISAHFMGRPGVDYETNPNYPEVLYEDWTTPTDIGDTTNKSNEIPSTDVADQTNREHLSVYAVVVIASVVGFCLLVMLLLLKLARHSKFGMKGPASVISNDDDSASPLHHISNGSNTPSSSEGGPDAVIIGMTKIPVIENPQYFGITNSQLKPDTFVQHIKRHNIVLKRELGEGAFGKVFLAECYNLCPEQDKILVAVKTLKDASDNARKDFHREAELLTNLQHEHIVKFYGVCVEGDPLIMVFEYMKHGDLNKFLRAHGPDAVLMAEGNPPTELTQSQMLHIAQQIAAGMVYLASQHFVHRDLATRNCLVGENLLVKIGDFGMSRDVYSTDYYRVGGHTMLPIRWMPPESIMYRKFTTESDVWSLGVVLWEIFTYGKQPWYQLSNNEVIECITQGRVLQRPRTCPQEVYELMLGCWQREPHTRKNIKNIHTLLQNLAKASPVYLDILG

As to `CN(C)c1ccc(-c2cc(=O)c3ccc(O)c(O)c3o2)cc1`, the result (in the data set with Mus musculus [1]; in data set [7]; in [8]; with Mus musculus [9]; in data set [11]) was Active. Moreover, the outcome in the data set with Mus musculus [2] was inactive. Moreover, the Activity result (with Mus musculus [3]; with Mus musculus [4]; in the data set with Mus musculus [5]; in the data set on HEK293; in [6]; with Mus musculus [10]) was “Non-toxic” in each case.
